# Laboratory results published in ChEMBL document CHEMBL5260822, “Structure-based design and synthesis of 2,4-diaminopyrimidines as EGFR L858R/T790M selective inhibitors for NSCLC” (Eur J Med Chem, 2017).
# Activity calls are given as the source filed them. No cut-off for these calls is given here.
# Columns and labels:
# [1] = AUC (0 to infinity) in Sprague-Dawley rat at 1 mg/kg, iv and measured after 24 hrs by LC-MS/MS analysis; assay type: ADME, organism-based; design: time 24 hrs, dose 1 mg/kg, route iv; conditions: in vivo
# [2] = Toxicity in BALB/c nude mouse xenografted with human NCI-H1975 cells harboring EGFR L858R/T790M mutant assessed as mortality at 15 to 30 mg/kg, po for 18 days; assay type: organism-based; conditions: in vivo, 432 h, dose 15-30 mg/kg, time 18 day
# In short: (§1)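 Female BALB/cA nu/nu mice were given 1 × 10^6 H1975 cells in 0.1 mL PBS subcutaneously in the right flank. At an average tumour volume of 100 mm3 (about 18 days post-implantation) they were randomised, n = 6 per group. Groups received 15 or 30 mg/kg/day for 18 consecutive days or vehicle. Mice were kept at constant room temperature, 12/12-h light/dark, with standard diet and water ad lib.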
# [3] = Cmax in Sprague-Dawley rat at 1 mg/kg, iv and measured after 24 hrs by LC-MS/MS analysis; assay type: ADME, organism-based; design: dose 1 mg/kg, time 24 hrs, route iv; conditions: in vivo
# [4] = target: T1, Epidermal growth factor receptor (Homo sapiens, UniProt P00533); assay: Inhibition of wild type EGFR (unknown origin) expressed in baculovirus expression system by ELISA
# [5] = test system: Epidermal growth factor receptor (Homo sapiens), P00533 [L858R,T790M]; assay: In vivo inhibition of EGFR in BALB/c nude mouse xenografted with human NCI-H1975 cells harboring EGFR L858R/T790M mutant assessed as decrease in phosphorylated-EGFR level at 15 to 30 mg/kg, po for 18 days by western blot analysis; assay type: functional, organism-based; conditions: dose 15-30 mg/kg, time 18.0 day
# [6] = Half life in Sprague-Dawley rat at 1 mg/kg, iv and measured after 24 hrs by LC-MS/MS analysis; assay type: ADME, organism-based; conditions: in vivo
# NCI-H1975 = assay: Inhibition of Erk signalling in EGF-stimulated human NCI-H1975 cells harboring EGFR L858R/T790M double mutant assessed as decrease in p-ERK level at 0.1 to 100 nM and measured after 2 hrs by Western blot analysis; assay type: cell-based; conditions: dose 0.1-100 nM
# In short: (§2)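 Cells treated with compound for 2 h, then stimulated with EGF for 15 min and lysed. Lysates cleared at 12,000 × g (10 min, 4 °C), protein measured by Bradford assay, and equal amounts run on 8% SDS-PAGE and blotted to nitrocellulose. Probed for p-EGFR (Y1068), EGFR, p-ERK (T202/Y204), ERK, with tubulin or GAPDH as loading controls.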
# [7] = target: T1, Epidermal growth factor receptor; assay: Inhibition of EGFR phosphorylation in EGF-stimulated human A-431 cells harboring wild type EGFR at 100 nM and measured after 2 hrs by Western blot analysis; assay type: cell-based; in short: as §2
# [8] = Toxicity in BALB/c nude mouse xenografted with human NCI-H1975 cells harboring EGFR L858R/T790M mutant assessed as morphological changes in heart at 15 to 30 mg/kg, po for 18 days by hematoxylin and eosin staining based microscopic analysis; assay type: organism-based; conditions: in vivo, 432 h, dose 15-30 mg/kg, time 18 day
# In short: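 H1975 subcutaneous xenografts were grown in female BALB/cA nu/nu mice (n = 6 per group), dosed at 15 or 30 mg/kg/day for 18 days or with vehicle. At the end the mice were sacrificed. Heart, kidney and liver were harvested, processed and stained with hematoxylin and eosin for routine histological examination.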
# [9] = Cmax in Sprague-Dawley rat at 10 mg/kg, po and measured after 24 hrs by LC-MS/MS analysis; assay type: ADME, organism-based; design: dose 10 mg/kg, time 24 hrs, route po; conditions: in vivo
# In short: (§3)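 Male Sprague–Dawley rats (190–220 g) dosed by oral gavage at 10 mg/kg in 5% DMSO / 95% HP-β-CD aqueous solution (20%); iv reference arm at 1 mg/kg. Blood sampled at 0.25, 0.5, 1, 2, 4, 6, 8 and 24 h, centrifuged (8000 × g, 6 min), and plasma quantified by LC–MS/MS.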
# [10] = target: Epidermal growth factor receptor (Homo sapiens, UniProt P00533, L858R/T790M); assay: Inhibition of EGFR L858R/T790M mutant (unknown origin) expressed in baculovirus expression system by ELISA
# [11] = Toxicity in BALB/c nude mouse xenografted with human NCI-H1975 cells harboring EGFR L858R/T790M mutant assessed as body weight loss at 15 to 30 mg/kg, po for 18 days; assay type: organism-based; conditions: in vivo, 432 h, dose 15-30 mg/kg, time 18 day; in short: as §1
# [12] = Clearance in Sprague-Dawley rat at 1 mg/kg, iv and measured after 24 hrs by LC-MS/MS analysis; assay type: ADME, organism-based; conditions: in vivo
# [13] = Half life in Sprague-Dawley rat at 10 mg/kg, po and measured after 24 hrs by LC-MS/MS analysis; assay type: ADME, organism-based; conditions: in vivo; in short: as §3
# [14] = target: T2, Tyrosine-protein kinase JAK3 (Homo sapiens) (UniProt P52333); assay: Inhibition of JAK3 (unknown origin) at 1000 nM by DiscoverX KINOMEscan assay relative to control; values are per cent of control
# T2 sequence (whole entry): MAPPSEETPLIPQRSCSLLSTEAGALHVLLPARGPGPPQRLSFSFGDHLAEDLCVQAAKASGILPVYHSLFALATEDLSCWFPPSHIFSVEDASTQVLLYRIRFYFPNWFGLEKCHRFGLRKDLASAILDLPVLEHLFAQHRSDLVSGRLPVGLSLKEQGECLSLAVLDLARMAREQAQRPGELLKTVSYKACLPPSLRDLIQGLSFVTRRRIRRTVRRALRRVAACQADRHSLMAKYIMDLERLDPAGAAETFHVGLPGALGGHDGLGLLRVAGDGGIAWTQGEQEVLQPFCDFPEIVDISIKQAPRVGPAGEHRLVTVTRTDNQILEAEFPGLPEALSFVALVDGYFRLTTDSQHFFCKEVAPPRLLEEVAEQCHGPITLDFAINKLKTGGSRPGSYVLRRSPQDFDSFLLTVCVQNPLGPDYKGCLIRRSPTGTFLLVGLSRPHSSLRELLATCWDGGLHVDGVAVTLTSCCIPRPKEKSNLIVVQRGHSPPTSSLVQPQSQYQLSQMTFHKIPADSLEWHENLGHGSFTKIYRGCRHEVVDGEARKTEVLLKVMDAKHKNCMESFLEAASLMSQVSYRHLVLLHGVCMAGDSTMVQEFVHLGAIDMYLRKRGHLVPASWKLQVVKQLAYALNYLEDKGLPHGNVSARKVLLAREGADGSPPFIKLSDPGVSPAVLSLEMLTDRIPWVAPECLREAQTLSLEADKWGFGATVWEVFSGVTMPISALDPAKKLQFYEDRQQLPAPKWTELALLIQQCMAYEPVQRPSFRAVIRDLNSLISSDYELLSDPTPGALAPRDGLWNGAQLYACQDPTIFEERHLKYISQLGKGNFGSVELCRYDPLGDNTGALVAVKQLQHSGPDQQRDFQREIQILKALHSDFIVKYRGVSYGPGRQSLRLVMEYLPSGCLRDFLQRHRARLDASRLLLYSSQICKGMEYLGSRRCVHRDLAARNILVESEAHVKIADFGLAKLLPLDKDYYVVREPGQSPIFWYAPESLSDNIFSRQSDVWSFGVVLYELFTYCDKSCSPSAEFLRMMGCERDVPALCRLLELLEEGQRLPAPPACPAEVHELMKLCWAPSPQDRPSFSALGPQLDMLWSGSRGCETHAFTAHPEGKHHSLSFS
# T1 sequence (P00533 whole entry): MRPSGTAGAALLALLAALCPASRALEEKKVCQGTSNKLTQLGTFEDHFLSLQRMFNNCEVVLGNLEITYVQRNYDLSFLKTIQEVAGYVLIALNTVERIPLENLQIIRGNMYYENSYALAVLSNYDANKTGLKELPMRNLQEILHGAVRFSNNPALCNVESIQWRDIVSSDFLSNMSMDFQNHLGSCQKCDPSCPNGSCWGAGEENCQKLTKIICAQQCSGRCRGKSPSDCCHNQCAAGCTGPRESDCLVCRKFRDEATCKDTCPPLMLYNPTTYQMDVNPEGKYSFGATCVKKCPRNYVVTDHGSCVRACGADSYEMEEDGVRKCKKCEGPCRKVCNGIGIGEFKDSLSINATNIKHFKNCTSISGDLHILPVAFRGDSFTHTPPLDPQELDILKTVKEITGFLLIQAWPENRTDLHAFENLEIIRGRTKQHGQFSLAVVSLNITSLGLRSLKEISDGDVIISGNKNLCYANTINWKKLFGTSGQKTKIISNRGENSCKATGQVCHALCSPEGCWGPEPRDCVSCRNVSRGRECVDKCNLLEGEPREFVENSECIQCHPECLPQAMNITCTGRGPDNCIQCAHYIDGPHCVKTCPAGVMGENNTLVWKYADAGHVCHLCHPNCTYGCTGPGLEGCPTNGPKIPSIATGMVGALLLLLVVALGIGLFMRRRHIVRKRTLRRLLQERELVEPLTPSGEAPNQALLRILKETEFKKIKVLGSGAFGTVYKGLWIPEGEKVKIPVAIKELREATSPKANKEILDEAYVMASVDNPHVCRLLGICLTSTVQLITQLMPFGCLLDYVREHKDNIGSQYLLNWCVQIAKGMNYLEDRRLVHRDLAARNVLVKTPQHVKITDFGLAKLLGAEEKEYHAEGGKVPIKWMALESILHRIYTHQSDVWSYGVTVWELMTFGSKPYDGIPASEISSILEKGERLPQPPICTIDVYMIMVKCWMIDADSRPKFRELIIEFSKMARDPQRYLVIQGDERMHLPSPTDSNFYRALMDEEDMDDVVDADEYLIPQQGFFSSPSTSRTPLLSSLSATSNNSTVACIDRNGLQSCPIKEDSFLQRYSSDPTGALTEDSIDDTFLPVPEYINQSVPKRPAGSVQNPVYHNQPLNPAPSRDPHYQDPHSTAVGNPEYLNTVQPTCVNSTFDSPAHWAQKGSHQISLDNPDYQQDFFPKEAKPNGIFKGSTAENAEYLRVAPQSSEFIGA
# Epidermal growth factor receptor (Homo sapiens, UniProt P00533, L858R/T790M), sequence (P00533 25-1210 T790M/L858R limits assumed): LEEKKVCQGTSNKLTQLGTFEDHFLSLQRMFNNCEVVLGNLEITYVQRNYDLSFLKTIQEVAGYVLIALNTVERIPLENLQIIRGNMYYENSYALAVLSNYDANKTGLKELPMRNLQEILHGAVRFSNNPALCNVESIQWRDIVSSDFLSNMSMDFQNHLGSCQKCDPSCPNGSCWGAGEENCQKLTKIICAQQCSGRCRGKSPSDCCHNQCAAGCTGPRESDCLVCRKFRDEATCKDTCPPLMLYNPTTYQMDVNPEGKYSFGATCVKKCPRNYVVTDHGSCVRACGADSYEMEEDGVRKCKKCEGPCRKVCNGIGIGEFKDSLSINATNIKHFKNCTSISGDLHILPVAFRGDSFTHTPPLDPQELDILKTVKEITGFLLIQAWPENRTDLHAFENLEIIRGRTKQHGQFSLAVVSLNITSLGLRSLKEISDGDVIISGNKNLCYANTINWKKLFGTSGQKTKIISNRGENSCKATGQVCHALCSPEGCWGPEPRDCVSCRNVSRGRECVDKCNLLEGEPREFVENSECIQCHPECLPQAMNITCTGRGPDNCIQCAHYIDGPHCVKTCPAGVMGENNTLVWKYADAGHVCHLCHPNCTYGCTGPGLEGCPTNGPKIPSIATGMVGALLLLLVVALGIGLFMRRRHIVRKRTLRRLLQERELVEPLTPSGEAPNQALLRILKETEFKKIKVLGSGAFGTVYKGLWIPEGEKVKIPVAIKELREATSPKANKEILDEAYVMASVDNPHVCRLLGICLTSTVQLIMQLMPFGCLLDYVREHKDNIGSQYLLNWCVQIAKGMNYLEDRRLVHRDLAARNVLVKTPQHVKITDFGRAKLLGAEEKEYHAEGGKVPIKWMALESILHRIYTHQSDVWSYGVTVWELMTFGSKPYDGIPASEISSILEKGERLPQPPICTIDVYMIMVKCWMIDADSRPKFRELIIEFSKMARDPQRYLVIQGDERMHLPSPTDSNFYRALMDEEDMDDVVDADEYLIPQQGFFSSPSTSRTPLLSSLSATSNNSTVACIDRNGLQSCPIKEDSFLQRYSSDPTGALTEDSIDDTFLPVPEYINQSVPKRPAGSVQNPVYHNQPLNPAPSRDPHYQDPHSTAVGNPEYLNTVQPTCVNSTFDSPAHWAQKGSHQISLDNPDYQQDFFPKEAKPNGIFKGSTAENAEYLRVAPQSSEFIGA
# Epidermal growth factor receptor (Homo sapiens), P00533 [L858R,T790M], sequence (P00533 whole entry T790M/L858R, looked up): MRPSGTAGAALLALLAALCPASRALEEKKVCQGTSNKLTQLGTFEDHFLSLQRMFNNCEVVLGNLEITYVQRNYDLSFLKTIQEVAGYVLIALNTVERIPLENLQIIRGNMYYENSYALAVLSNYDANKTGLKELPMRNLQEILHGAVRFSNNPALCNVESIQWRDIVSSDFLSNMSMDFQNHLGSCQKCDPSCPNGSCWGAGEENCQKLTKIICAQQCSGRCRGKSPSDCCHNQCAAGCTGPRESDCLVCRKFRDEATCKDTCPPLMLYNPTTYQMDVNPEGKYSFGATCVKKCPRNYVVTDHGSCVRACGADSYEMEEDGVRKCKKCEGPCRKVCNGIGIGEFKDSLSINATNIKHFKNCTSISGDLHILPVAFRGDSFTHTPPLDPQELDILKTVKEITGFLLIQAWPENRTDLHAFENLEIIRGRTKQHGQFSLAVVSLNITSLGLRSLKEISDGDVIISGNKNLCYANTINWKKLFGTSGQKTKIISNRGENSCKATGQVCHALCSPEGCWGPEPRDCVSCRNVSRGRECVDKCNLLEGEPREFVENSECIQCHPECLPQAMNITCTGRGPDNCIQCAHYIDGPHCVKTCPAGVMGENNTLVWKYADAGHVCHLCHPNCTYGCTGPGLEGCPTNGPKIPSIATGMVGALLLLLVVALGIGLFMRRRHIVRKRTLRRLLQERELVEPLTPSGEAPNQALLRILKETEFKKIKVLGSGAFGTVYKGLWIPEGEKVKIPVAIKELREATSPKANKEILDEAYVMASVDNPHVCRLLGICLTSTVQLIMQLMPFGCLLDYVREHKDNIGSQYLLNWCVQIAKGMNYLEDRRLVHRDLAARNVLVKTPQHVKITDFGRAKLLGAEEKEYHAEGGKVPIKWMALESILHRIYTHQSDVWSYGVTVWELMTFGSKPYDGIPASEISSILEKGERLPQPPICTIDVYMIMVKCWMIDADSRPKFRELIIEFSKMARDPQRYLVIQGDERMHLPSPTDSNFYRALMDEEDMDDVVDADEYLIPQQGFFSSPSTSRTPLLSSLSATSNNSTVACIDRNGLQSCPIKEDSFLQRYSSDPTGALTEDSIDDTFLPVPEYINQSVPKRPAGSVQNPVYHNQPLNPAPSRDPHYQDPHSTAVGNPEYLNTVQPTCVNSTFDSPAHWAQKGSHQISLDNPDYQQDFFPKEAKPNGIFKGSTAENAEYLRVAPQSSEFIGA
smiles,measurement,setting,value
C=CC(=O)Nc1cc(Nc2ncc(Br)c(Nc3ccc4ccn(C)c4c3)n2)c(OC)cc1N1CCN(C)CC1,AUC,[1],515 ng·h/mL
same,Activity,[2],Non-Toxic
same,Cmax,[3],235 ng/mL
same,IC50,[4],280 nM
same,inhibition,[5],Active
same,half-life,[6],3.47 h
same,inhibition,NCI-H1975,Dose-Dependent Effect
same,inhibition,[7],inactive
same,Activity,[8],Non-Toxic
same,Cmax,[9],636 ng/mL
same,IC50,[10],4.1 nM
same,Activity,[11],Non-Toxic
same,clearance,[12],32.6 mL/min/kg
same,half-life,[13],3.25 h
same,residual activity,[14],< 1%
